According to ChEMBL document CHEMBL1138292, “Discovery of a tetrazole-based growth hormone secretagogue: 4-(hydroxybutyl)carbamic acid 2-{5-[1-(2-amino-2-methylpropionylamino)-2- benzyloxyethyl]tetrazol-1-yl}ethyl ester (BMS-317180)” (J Med Chem, 2007):
Values belong to the molecule of their own block, whether it stands above or below them. Activity calls are given as the source filed them. No cut-off for these calls is given here.

Key:
[1] = molecular target: Growth hormone secretagogue receptor type 1 (Homo sapiens, UniProt Q92847); assay: Intrinsic activity at human GHS receptor in H4 glioma cells assessed by measuring intracellular calcium concentration by FLIPR assay; type: functional, cell-based
Procedure, shortened: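 H4 glioma cells with endogenous human GHS receptor expression enhanced by RAGE activation. Agonist-stimulated intracellular calcium mobilization read with a calcium-sensitive fluorescent probe in FLIPR.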

Cytochrome P450 1A2 = molecular target: T1, Cytochrome P450 1A2 (Homo sapiens, UniProt P05177); assay: Inhibition of CYP1A2; type: ADME
T1 sequence (P05177 whole entry): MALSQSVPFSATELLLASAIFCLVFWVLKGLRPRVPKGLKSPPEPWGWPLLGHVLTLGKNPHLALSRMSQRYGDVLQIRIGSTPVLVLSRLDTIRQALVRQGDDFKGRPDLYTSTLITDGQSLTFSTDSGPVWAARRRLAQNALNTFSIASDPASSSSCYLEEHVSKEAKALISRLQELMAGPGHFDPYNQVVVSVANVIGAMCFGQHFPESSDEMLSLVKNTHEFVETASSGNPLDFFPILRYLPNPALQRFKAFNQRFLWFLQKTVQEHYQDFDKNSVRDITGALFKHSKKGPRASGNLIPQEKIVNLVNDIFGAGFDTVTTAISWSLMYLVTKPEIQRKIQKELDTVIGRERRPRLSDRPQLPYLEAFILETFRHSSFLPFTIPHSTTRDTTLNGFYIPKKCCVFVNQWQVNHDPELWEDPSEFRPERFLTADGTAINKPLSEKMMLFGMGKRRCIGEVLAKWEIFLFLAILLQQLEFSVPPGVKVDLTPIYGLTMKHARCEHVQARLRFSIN

Cytochrome P450 2C9 = Cytochrome P450 2C9 (Homo sapiens, UniProt P11712); assay: Inhibition of CYP2C9; type: ADME
Salmonella typhimurium [2] = assay: Mutagenic effect on Salmonella Typhimurium TA100 by Ames test; type: toxicity, organism-based; conditions: salmonella enterica subsp. enterica serovar typhimurium
[3] = Half life in rat at 15 umol/kg, po; type: ADME, organism-based; conditions: in vivo
Procedure, shortened: (§1)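 Fasted animals (rat, cynomolgus monkey, beagle dog) given single oral doses of 15, 10 and 10 µmol/kg respectively; intravenous reference dose 5 µmol/kg in all species. Oral bioavailability, half-life and plasma clearance derived from the plasma profiles.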

Rattus norvegicus = assay: Increase in plasma growth hormone level in iv dosed Wistar rat after 15 mins by radioimmunoassay; type: functional; conditions: 0.25 h
Procedure, shortened: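 Anesthetized rats, groups of five, dosed iv in 10% ethanol, […] saline (v/v) vehicle at 10 mL/kg. Abdominal aorta blood sampled at 15 min; plasma rat GH measured by a modified radioimmunoassay kit.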

Canis familiaris [4] = assay: Plasma clearance in Beagle dog at 10 umol/kg, po; type: ADME, organism-based, Canis lupus familiaris; conditions: in vivo; procedure, shortened: as §1
[5] = Bioavailability in rat at 15 umol/kg, po; type: ADME, organism-based; conditions: in vivo; procedure, shortened: as §1
[6] = Half life in Beagle dog at 10 umol/kg, po; type: ADME, organism-based, Canis lupus familiaris; conditions: in vivo; procedure, shortened: as §1
[7] = Plasma clearance in rat at 15 umol/kg, po; type: ADME, organism-based; procedure, shortened: as §1
Macaca fascicularis [8] = assay: Bioavailability in monkey at 10 umol/kg, po; conditions: cynomolgus monkey, in vivo
Hepatocyte = assay: Toxicity in human hepatocytes upto 250 ug/mL; type: cell-based
Procedure, shortened: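 Human hepatocyte hepatotoxicity assay run at concentrations up to 250 µg/mL.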

Cytochrome P450 3A4 = Cytochrome P450 3A4 (Homo sapiens, UniProt P08684); assay: Inhibition of CYP3A4; type: ADME
Canis familiaris [9] = assay: Increase in plasma growth hormone level in Beagle dog at 0.52 to 52.3 umol/kg, po; type: functional, organism-based; conditions: Canis lupus familiaris
Procedure, shortened: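 Conscious beagle dogs given single oral doses of 0.52 to 52.3 µmol/kg, water as vehicle control; plasma GH followed over a 4 h time course.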

Macaca fascicularis [10] = assay: Half life in monkey at 10 umol/kg, po; conditions: cynomolgus monkey, in vivo
Cytochrome P450 2D6 = Cytochrome P450 2D6 (Homo sapiens, UniProt P10635); assay: Inhibition of CYP2D6; type: ADME
[11] = Solubility at pH 4; type: physicochemical; conditions: buffer
Macaca fascicularis [12] = assay: Plasma clearance in monkey at 10 umol/kg, po; conditions: cynomolgus monkey
Cytochrome P450 2C19 = Cytochrome P450 2C19 (Homo sapiens, UniProt P33261); assay: Inhibition of CYP2C19; type: ADME
[13] = Bioavailability in Beagle dog at 10 umol/kg, po; type: ADME, organism-based, Canis lupus familiaris; conditions: in vivo; procedure, shortened: as §1
Salmonella typhimurium [14] = assay: Mutagenic effect on Salmonella Typhimurium TA98 by Ames test; type: toxicity, organism-based; conditions: salmonella enterica subsp. enterica serovar typhimurium
[15] = Bioavailability in rat; type: ADME, organism-based; conditions: in vivo

Sequence of Growth hormone secretagogue receptor type 1 (Q92847 whole entry): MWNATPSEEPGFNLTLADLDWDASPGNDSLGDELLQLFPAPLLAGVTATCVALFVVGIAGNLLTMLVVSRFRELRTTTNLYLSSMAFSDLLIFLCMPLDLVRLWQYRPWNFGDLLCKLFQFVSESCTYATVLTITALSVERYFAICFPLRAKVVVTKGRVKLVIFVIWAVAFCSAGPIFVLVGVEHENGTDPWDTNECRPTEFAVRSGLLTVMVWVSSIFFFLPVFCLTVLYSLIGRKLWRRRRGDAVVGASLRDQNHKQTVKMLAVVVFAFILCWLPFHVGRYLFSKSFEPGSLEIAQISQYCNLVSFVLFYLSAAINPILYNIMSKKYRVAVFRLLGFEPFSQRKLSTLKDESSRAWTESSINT
Sequence of Cytochrome P450 2C19 (P33261 whole entry): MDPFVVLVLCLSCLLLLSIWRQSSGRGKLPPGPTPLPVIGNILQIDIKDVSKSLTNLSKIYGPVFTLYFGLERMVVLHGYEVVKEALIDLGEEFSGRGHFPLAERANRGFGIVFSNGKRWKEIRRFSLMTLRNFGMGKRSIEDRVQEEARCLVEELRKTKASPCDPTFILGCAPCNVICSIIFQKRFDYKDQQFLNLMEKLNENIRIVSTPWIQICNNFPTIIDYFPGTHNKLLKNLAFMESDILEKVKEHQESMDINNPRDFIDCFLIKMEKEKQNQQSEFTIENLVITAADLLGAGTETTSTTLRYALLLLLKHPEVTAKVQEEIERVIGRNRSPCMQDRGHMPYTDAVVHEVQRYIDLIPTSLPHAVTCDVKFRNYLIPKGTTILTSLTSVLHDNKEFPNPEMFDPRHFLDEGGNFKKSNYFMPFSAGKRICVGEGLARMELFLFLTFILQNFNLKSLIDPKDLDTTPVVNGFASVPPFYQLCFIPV
Sequence of Cytochrome P450 2D6 (P10635 whole entry): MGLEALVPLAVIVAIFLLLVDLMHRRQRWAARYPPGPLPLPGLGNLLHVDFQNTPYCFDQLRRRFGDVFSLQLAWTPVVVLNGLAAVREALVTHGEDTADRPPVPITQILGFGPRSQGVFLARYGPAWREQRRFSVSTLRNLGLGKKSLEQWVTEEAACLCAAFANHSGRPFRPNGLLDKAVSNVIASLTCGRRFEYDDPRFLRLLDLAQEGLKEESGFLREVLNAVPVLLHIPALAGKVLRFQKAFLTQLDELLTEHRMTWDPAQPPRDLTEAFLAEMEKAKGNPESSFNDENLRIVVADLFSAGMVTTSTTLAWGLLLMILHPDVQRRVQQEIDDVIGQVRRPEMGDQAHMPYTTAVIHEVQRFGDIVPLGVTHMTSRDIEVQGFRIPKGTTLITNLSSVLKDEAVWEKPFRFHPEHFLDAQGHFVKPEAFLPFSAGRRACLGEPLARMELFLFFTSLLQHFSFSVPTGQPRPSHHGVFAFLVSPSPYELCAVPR
Sequence of Cytochrome P450 2C9 (P11712 whole entry): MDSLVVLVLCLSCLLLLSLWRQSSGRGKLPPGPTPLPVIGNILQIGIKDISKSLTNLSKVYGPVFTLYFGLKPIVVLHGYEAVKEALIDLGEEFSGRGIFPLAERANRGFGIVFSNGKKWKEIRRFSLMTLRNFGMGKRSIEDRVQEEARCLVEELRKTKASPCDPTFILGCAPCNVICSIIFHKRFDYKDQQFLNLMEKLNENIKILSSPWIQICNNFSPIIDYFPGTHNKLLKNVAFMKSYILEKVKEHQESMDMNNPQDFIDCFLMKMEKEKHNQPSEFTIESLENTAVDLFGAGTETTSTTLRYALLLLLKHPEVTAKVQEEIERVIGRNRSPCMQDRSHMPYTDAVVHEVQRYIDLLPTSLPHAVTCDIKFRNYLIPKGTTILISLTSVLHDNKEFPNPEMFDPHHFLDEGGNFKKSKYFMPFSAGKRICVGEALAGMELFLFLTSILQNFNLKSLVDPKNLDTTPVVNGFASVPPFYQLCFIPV
Sequence of Cytochrome P450 3A4 (P08684 whole entry): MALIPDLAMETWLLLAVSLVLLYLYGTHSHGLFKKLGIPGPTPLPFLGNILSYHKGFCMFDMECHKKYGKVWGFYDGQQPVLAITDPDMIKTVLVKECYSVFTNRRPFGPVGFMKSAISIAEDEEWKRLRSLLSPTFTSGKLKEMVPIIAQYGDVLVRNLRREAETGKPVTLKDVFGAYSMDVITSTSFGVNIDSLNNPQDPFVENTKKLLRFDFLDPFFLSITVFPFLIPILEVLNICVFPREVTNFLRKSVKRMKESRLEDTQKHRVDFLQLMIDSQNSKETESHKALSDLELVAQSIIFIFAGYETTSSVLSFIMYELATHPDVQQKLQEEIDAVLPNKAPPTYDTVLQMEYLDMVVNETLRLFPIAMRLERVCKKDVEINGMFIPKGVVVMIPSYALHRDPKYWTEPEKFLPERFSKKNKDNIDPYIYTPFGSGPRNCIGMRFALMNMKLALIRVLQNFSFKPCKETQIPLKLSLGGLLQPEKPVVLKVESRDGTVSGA

Structure (SMILES): CC(C)(N)C(=O)N[C@H](COCc1ccccc1)c1nnnn1CCOC(=O)NCCCn1ccnc1
- EC50 [1]: 45.3 nM

Structure (SMILES): CC(=O)NCCCCNC(=O)OCCn1nnnc1[C@@H](COCc1ccccc1)NC(=O)C(C)(C)N
- EC50 [1]: 82.5 nM

Structure (SMILES): CC(C)(N)C(=O)N[C@H](COCc1ccccc1)c1nnnn1CCOC(=O)NCCc1cccc(O)c1
- EC50 [1]: 7.9 nM

Structure (SMILES): CC(C)(N)C(=O)N[C@H](COCc1ccccc1)c1nnnn1CCOC(=O)NCCCCCO
- EC50 [1]: 14.6 nM

Structure (SMILES): CN(CCCCO)C(=O)OCCn1nnnc1[C@@H](COCc1ccccc1)NC(=O)C(C)(C)N
- EC50 [1]: 3.8 nM

Further lines, with some results ahead:

- EC50 [1]: 3 nM
Structure (SMILES): CC(C)(N)C(=O)N[C@H](COCc1ccccc1)c1nnnn1CCOC(=O)NCCO

- EC50 [1]: 10.1 nM
Structure (SMILES): CC1(O)CCN(C(=O)OCCn2nnnc2[C@@H](COCc2ccccc2)NC(=O)C(C)(C)N)C1 (stereo partly drawn)

- IC50 (Cytochrome P450 1A2): > 100000 nM
- IC50 (Cytochrome P450 2C9): > 100000 nM
- half-life [3]: 0.7 h
- clearance (Canis familiaris [4]): 21 mL/min/kg
- EC50 [1]: 1.9 nM
- bioavailability [5]: 9%
- half-life [6]: 2.3 h
- CL/F [7]: 213 mL/min/kg
- bioavailability (Macaca fascicularis [8]): 12%
- IC50 (Cytochrome P450 3A4): > 100000 nM
- half-life (Macaca fascicularis [10]): 1.1 h
- IC50 (Cytochrome P450 2D6): > 100000 nM
- solubility [11]: > 100 mg/mL
- CL/F (Macaca fascicularis [12]): 37 mL/min/kg
- IC50 (Cytochrome P450 2C19): > 100000 nM
- bioavailability [13]: 40%
Structure (SMILES): CC(C)(N)C(=O)N[C@H](COCc1ccccc1)c1nnnn1CCOC(=O)NCCCCO
- Activity (Salmonella typhimurium [2]): Non-toxic
- ED50 (Rattus norvegicus): 0.08 µmol/kg
- Activity (Hepatocyte): Non-toxic
- Activity (Canis familiaris [9]): Active
- Activity (Salmonella typhimurium [14]): Non-toxic

- EC50 [1]: 3.3 nM
- bioavailability [15]: < 5%
Structure (SMILES): CC(=O)N[C@@H]1CCN(C(=O)OCCn2nnnc2[C@@H](COCc2ccccc2)NC(=O)C(C)(C)N)C1

- EC50 [1]: 5.5 nM
Structure (SMILES): CC(C)(N)C(=O)N[C@H](COCc1ccccc1)c1nnnn1CCOC(=O)NCCCO

- EC50 [1]: 9.5 nM
Structure (SMILES): CC(C)(N)C(=O)N[C@H](COCc1ccccc1)c1nnnn1CCOC(=O)NC[C@H]1CCCO1

- EC50 [1]: 1 nM
Structure (SMILES): CC(C)(N)C(=O)N[C@H](COCc1ccccc1)c1nnnn1CCOC(=O)N1CC[C@@H](O)C1
